Thrombin inh = blocks human thrombin protease activity | alpha-thrombin, Boc-VPR-AMC fluorogenic substrate cleavage | inhibition, % at 5 µM | 220,000 compounds, 0.26% hits | AID 1046;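 active = inhibition at or above 40%; inactive = inhibition below 40%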;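 also: 0% = enzyme with no compound and 100% = wells without enzyme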
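System – human alpha-thrombin · Medium – pH 7.5 Tris (50 mM) with NaCl 150 mM, Tween 20 0.05% · Compound – single-point dosing at 5 µM, 0.2% DMSO · Incubation – enzyme reaction carried out at room temperature · Technique – fluorescence of released AMC, ex 355 nm, em 460 nm · Read-out basis – % inhibition of thrombin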
EP2 antag = inhibitors of human EP2 prostaglandin E2 receptor; P43116; C6 glioma cells expressing human EP2, cAMP TR-FRET; cells stimulated with saturating PGE2; inhibition, % at 25 µM; 260,000 compounds, 0.52% hits; AID 1422;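 active = percent inhibition above 40 after rounding to a whole number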;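 also: rat C6 glioma host cells with rolipram phosphodiesterase inhibitor present; the protocol text gives 20 µM as final concentration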
hK5 inh = kallikrein 5 (human) inhibition; inhibition, % at 5 µM; AID 873; 210,000 compounds, 0.59% hits; Q9Y337; recombinant hK5, fluorogenic AMC substrate cleavage;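 active = inhibition of 40% or more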;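 also: 0% = enzyme controls without compound and 100% = no-enzyme blanks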
FXIIa inh = factor XIIa (human) inhibition | P00748 | purified FXIIa, Boc-QGR-AMC fluorogenic substrate, 2 h | inhibition, % at 5 µM | 220,000 compounds, 0.3% hits | AID 800; in the data active = inhibition above about 40%;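 also: 0% = enzyme with no compound and 100% = blank without enzyme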
Target sequence (P00748 20-372 limits assumed): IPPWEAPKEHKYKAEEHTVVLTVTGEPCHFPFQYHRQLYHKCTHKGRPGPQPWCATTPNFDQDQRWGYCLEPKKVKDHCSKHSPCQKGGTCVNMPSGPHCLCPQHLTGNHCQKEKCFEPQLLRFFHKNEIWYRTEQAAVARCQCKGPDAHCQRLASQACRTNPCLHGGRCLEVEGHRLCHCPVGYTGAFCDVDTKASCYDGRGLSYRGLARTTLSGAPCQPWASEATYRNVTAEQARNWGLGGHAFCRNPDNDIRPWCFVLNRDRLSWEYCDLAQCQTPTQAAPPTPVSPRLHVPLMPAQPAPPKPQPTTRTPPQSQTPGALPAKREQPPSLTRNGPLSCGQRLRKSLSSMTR
Target sequence (P00748 373-615 limits assumed): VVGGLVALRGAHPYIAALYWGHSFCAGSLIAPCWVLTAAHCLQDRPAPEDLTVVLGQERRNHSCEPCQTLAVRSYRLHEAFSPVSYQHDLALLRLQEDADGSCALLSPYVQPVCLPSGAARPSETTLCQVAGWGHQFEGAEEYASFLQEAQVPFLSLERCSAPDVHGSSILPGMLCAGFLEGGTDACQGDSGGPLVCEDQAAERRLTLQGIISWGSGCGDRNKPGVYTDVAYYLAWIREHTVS
EP2 mod = modulates human prostaglandin E2 receptor EP2 signaling; P43116; EP2-expressing cells, cAMP HTRF FRET, PGE2 co-stimulation; induction, % at 25 µM; 260,000 compounds, 0.83% hits;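 active = compounds whose cAMP rise, as percent of the full-agonist control response, exceeds 60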;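 also: rat C6 glioma line stably carrying human EP2 under a CMV promoter; the protocol text gives 20 µM as final concentration; 100% = response of wells given 1 µM PGE2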
FXIa inh 1536 = blocks human coagulation factor XIa protease activity; P03951; purified FXIa, Boc-Glu-Ala-Arg-AMC fluorogenic substrate; 220,000 compounds, 0.14% hits; inhibition, % at 5 µM; AID 798;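 active = inhibition of at least 40%; inactive = inhibition below 40%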;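 also: fluorescence of freed AMC excited at 355 nm; 0% = enzyme without compound and 100% = no enzyme blank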
* marks the source's active call; other numbers are inactive results; · = not tested or not shown; ! = not confirmed by another sample. Most compounds without a hit are left out; they make up all but 2.1% or so of the library.

SMILES	Thrombin inh	EP2 antag	hK5 inh	FXIIa inh	EP2 mod	FXIa inh 1536
CCc1nn(CC(=O)N2CCCCC2C)c(=O)c2cc3sc(C)cc3n12 (stereo not given)	·	·	·	·	11.6	·
O=C(Nc1ccc(Oc2cccnc2)cc1)C1CCCN1 (stereo not given)	·	11.4	·	·	4.0	·
CCC(=O)c1ccccc1OCCSc1nc(C)cc(=O)[nH]1	2.2	8.9	145.7*	-0.1	23.5	-1.9
CC(=O)Nc1ccc(C(=O)CSc2nnc3c4c5c(sc4nc(C4CC4)n23)CC(C)CC5)cc1 (stereo not given)	·	9.6	·	·	2.6	·
Nc1nc(-c2ccc3ccccc3c2)cc(-c2cc(-c3ccc4ccccc4c3)nc(N)n2)n1	·	51.4*	·	·	5.6	·
CCOC(=O)C1=C(C)N(C)C(C)=C(C(=O)OCC)C1c1ccc(Cl)cc1	-1.4	0.3	-19.9	15.1	51.8	9.6
O=C(O)c1ccncc1.O=C(O)c1ccncc1.[NH2-].[NH2-].[Pt]	·	51.3*	·	·	-14.3	·
Nc1ccc(N(S(=O)(=O)c2ccccc2)S(=O)(=O)c2ccccc2)c(Cl)c1	·	43.8*	·	·	-15.2	·
O=C(CSc1ccc(-c2nc3ccccc3[nH]2)cn1)Nc1cccc(F)c1	·	49.1*	·	·	-91.5	·
COC(=O)c1ccc(C2NC(=O)C(O)=C2C(=O)c2cccs2)cc1 (stereo not given)	·	7.6	·	·	4.7	·
Cc1ccc(C(=O)NCCNc2ccc(Cl)cc2[N+](=O)[O-])o1	-1.8	5.9	7.0	59.9*	-8.7	-1.3
CC(O)CN(Cc1ccc2c(c1)OCO2)Cc1cncn1Cc1ccccc1 (stereo not given)	·	5.8	·	·	-2.5	·
CCC(NC(=O)c1cc(=O)c2cc(C)c(C)cc2o1)c1c(C)nn(CC)c1C (stereo not given)	·	7.0	·	·	-58.1	·
CCC1(C)Cc2ccccc2-c2nc3n(c(=O)c21)CCCCC3 (stereo not given)	-7.0	8.9	-7.4	4.3	57.2	-1.1
O=C(Nc1ccc(F)cc1F)c1ccc(-n2cncn2)nc1	43.7*	0.8	-4.9	5.6	-6.1	-2.8
O=C1/C(=C/c2cccc3ccccc23)CCCc2ccccc21	1.8	·	13.3	14.2	61.1*	6.1
C/C(N[O-])=C(\C)[N+]([O-])=[Co].CC(=N\[O-])/C(C)=N/[O-].O[C@@H]1[CH-]CCCC1.c1ccncc1	·	43.4*	·	·	-0.7	·
COc1ccc(Oc2c(C)nc(SCC(=O)c3ccc(Cl)cc3)[nH]c2=O)cc1	1.8	7.1	4.1	11.9	8.3	2.9
CN(Cc1ccon1)Cc1cn(C)nc1-c1cccc(Cl)c1	23.3	7.3	57.7*	22.9	17.5	31.4
CCCc1cc(=O)[nH]c(SCCOc2ccc(Cl)cc2)n1	-3.1	7.2	-13.7	21.4	63.7*	4.0
COc1ccc(S(=O)(=O)N2CCC(C(=O)Nc3ccccc3C)CC2)cc1C	·	10.5	·	·	-46.1	·
Cc1ccc(NC(=O)Cn2cccc2C2=NC(c3ccccc3)CO2)cc1C (stereo not given)	-6.7	9.7	-6.0	-0.9	54.2	-6.1
Cc1oc(-c2ccccc2)nc1Cn1cccc1C1=NC(c2ccccc2)CO1 (stereo not given)	13.6	10.1	101.2*	2.8	22.8	0.4
Cc1ccc(-c2cc(C(=O)N/N=C/c3c[nH]c4ccccc34)[nH]n2)cc1	-0.6	57.7*	-11.8	25.1	-78.4	16.1
O=C(NC1CCN(Cc2nnnn2C2CCCCC2)CC1)c1ccc(F)cc1	·	5.3	·	·	-20.6	·
SMILES	Thrombin inh	EP2 antag	hK5 inh	FXIIa inh	EP2 mod	FXIa inh 1536
CCOc1ccc(-n2c(SCC(=O)NCc3ccccc3)nnc2-c2cccnc2)cc1	·	8.8	·	·	-34.0	·
CCOC(=O)CNC(=O)Cn1cnc2c(nnn2-c2cccc(Cl)c2)c1=O	0.8	12.6	-9.1	43.4*	5.7	12.3
CC(C)(C)OC(=O)N1CC=C2C(C#N)=C(N)C(C#N)(C#N)C(c3ccc4c(c3)OCO4)C2C1 (stereo not given)	·	40.3*	·	·	14.9	·
CCc1ccc(C(C(=O)NC2CCCCC2)N(C(=O)c2csnn2)C2CCCC2)cc1 (stereo not given)	·	12.9	·	·	41.4	·
Cc1cc(C(=O)OCC(=O)c2cccc([N+](=O)[O-])c2)c2cccc(C)c2n1	60.7*	·	-10.8	3.0	15.8	-12.8
CCCOP(=O)(c1ccc(N(C)C)cc1)C(O)c1ccncc1 (stereo not given)	66.5*	3.9	15.0	14.6	6.3	10.9
Cc1nc(SCC(=O)Nc2ccccc2F)nc2c1CCCC2	·	8.1	·	·	78.6*	·
O=C1CCCN1CC1CCCN(CC2(c3ccc(Cl)cc3)CC2)C1 (stereo not given)	·	8.3	·	·	9.4	·
Nc1nc(-c2ccco2)nn1C(=O)CCc1ccccc1	92.8*	15.0	-10.7	18.6	4.6	-0.1
O=C(CSc1nnc(-c2cccc(F)c2)o1)N1CCCc2ccccc21	·	11.0	·	·	11.2	·
CN(C)C/C=C(/c1ccc(Br)cc1)c1cccnc1	·	42.9*!	·	·	0.7	·
Cc1ccc(NC(=O)CSc2nccn2Cc2ccccc2)cc1C	0.6	-3.5	1.9	19.6	-16.1	7.1
Cc1cccc2cc(C(c3nnnn3C3CCCC3)N3CCN(C4CCCCC4)CC3)c(=O)[nH]c12 (stereo not given)	·	6.3	·	·	-39.8	·
Cc1nn(CC(=O)c2ccc(Cl)s2)c(C)c1[N+](=O)[O-]	11.9	2.5	24.3	28.1	3.0	42.9*
C[C@@H](Cn1nnc2ccccc21)NC(=O)Cc1n[nH]c(=O)c2ccccc12	·	1.7	·	·	-12.9	·
N#Cc1c(Cl)nc(SCc2ccccc2)nc1-c1ccccc1	1.5	60.9*	6.0	12.1	16.1	3.2
CC(CO)(CO)N=Cc1cc(I)cc(I)c1O	·	44.1*	·	·	39.1	·
Cc1c(C=O)c(C=O)c(C)n1Cc1ccccc1	-5.4	15.9	1.8	4.1	11.2	1.2
O=c1[nH]c(=S)[nH]c2c1CN(CCCN1CCOCC1)CN2	·	101.9*	·	·	-42.4	·
CCOc1ccc2c(c1)c1nnc(SCC(=O)NC3CCCCC3)nc1n2C	·	5.2	·	·	6.0	·
Cc1sc(NC(=O)c2ccc(F)cc2)c(CN2CCCCCC2)c1C	1.7	8.9	-12.2	4.8	59.2	-6.3
COc1cc(C)cc2c(-c3c(O)cc(O)c4c3C[C@H](C)N[C@@H]4C)cc(-c3cc(-c4c(O)cc(O)c5c4C[C@H](C)N[C@@H]5C)c4cc(C)cc(OC)c4c3O)c(O)c12	·	41.1*	·	·	-11.8	·
CCN(CC)CCn1c2ccc(F)cc2c2nc(C)sc21	0.4	12.1	10.7	14.2	-10.0	2.4
Cc1nc2c(cnn2-c2ccc(Cl)cc2)c(=O)n1-c1ccc(N2CCC(C)CC2)cc1	17.1	·	53.8*	17.0	15.5	13.8
Cc1ccc(NC(=S)NC(=O)c2ccccc2)cc1NC(=S)NC(=O)c1ccccc1	-13.3	37.7	-14.2	-0.9	-35.8	-2.8
NC(=O)c1c(NC(=O)Cn2nc(C(=O)O)c3ccccc3c2=O)sc2c1CCCC2	98.7*	14.1	33.7	32.2	15.9	21.5
NC(=O)c1nc(-c2ccccc2)nc2c1[nH]c(=O)n2Cc1ccccc1	·	·	·	·	18.0	·
CC1CCc2nc(NC(=O)CN3CCOCC3)sc2C1 (stereo not given)	-4.2	5.7	-14.4	8.1	8.5	4.4
c1cncc(-c2noc(-c3cccc4ccccc34)n2)c1	6.2	5.6	2.0	0.1	-1.3	1.2
